Results: ChEMBL document CHEMBL1153019, “Lignans with anti-HIV activity from Schisandra propinqua var. sinensis” (J Nat Prod, 2009)

What was measured:
[1] = tested on: Human immunodeficiency virus 1; test: Antiviral activity against HIV1 3B in human C8166 cells assessed as inhibition of virus-induced cytopathogenicity; type: functional, organism-based; details: Human immunodeficiency virus 1, 3B
In short: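 HIV-1 cytopathic-effect inhibition in C8166 cells, run in parallel with the cytotoxicity test. AZT served as positive control, and EC50 was the read-out.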

[2] = Selectivity index, ratio of CC50 for human C8166 cells to EC50 for HIV1 3B; type: toxicity, cell-based; details: read-out: Ratio CC50/EC50
[3] = Cytotoxicity against human C8166 cells by MTT assay; type: cell-based
In short: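 MTT read-out of C8166 cell viability, run in parallel with the anti-HIV-1 cytopathic-effect assay. AZT served as positive control, and CC50 was derived.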

SMILES	EC50 [1]	selectivity ratio [2]	CC50 [3]
COc1ccc([C@H]2O[C@H](c3ccc4c(c3)OCO4)[C@@H](C)[C@H]2C)cc1OC	15.5 µM	6.7	104 µM
COc1ccc(CC(C)C(C)Cc2cc(OC)c(OC)c(OC)c2)cc1OC (stereo not drawn) [TIEGUSANIN N]	9.4 µM	2.6	24.5 µM
COc1ccc([C@H]2O[C@@H](c3ccc(OC)c(OC)c3)[C@H](C)[C@@H]2C)cc1OC [GALGRAVIN]	7.7 µM	5.6	43.4 µM
COc1cc2c(c(OC)c1OC)-c1c(cc3c(c1OC)OCO3)[C@H](OC(=O)c1ccccc1)[C@H](C)[C@](C)(O)[C@H]2OC(=O)c1ccccc1	22.9 µM	> 8.7	> 200 µM
COc1cc2c(c(OC)c1OC)-c1c(cc(OC)c(OC)c1OC(=O)c1ccccc1)[C@H](O)[C@H](C)[C@H](C)C2 [TIEGUSANIN C]	18.5 µM	> 10.8	> 200 µM
COc1ccc(C[C@@H](C)[C@@H](C)Cc2ccc(OC)c(OC)c2)cc1OC [TERAMEPROCOL]	14.8 µM	2	28.8 µM
C/C=C(\C)C(=O)Oc1c(OC)c(OC)cc2c1-c1c(cc(OC)c(OC)c1OC)[C@H](O)[C@H](C)[C@H](C)C2 [METHYL SCHISANTHERIN F]	15.7 µM	> 12.7	> 200 µM
COc1cc2c(cc1O)C[C@@H](C)[C@@H](C)[C@@H]2c1ccc(OC)c(OC)c1	4.5 µM	6.7	30 µM
COc1cc2c(c(OC)c1OC)-c1c(cc3c(c1OC)OCO3)[C@H](OC(=O)c1ccccc1)[C@H](C)[C@](C)(O)[C@H]2OC(=O)/C=C/c1ccccc1	51.4 µM	> 3.9	> 200 µM
COc1ccc([C@@H]2O[C@H](c3ccc4c(c3)OCO4)[C@@H](C)[C@@H]2C)cc1O	6.8 µM	2.9	19.9 µM
COc1cc(C[C@@H](C)[C@@H](C)Cc2ccc(O)c(OC)c2)ccc1O [MESODIHYDROGUAIARETIC ACID]	4 µM	6.2	24.9 µM
COc1cc2c(c(OC)c1OC)-c1c(cc3c(c1OC)OCO3)[C@H](OC(C)=O)[C@H](C)[C@H](C)C2 [KADSURIN]	79.1 µM	> 2.5	> 200 µM
CCCCCC(=O)O[C@H]1c2cc3c(c(OC)c2-c2c(cc(OC)c(OC)c2OC)[C@H](OC(=O)c2ccccc2)[C@@](C)(O)[C@H]1C)OCO3	28.7 µM	4.1	119 µM
C/C=C(\C)C(=O)O[C@H]1c2cc(OC)c(OC)c(OC)c2-c2c(cc3c(c2OC)OCO3)[C@H](OC(=O)/C=C/c2ccccc2)[C@H](C)[C@]1(C)O	7.9 µM	> 25.2	> 200 µM
Cc1cn([C@H]2C[C@H](N=[N+]=[N-])[C@@H](CO)O2)c(=O)[nH]c1=O [ZIDOVUDINE]	0.00195 µM	> 500000	> 1000 µM
C/C=C(\C)C(=O)O[C@H]1c2cc(OC)c(OC)c(OC)c2-c2c(cc3c(c2OC)OCO3)[C@H](OC(=O)c2ccccc2)[C@H](C)[C@H]1C	15.4 µM	5.1	78.2 µM
CC[C@H](C)C(=O)Oc1c(OC)c(OC)cc2c1-c1c(cc(OC)c(OC)c1OC)[C@H](O)[C@H](C)[C@H](C)C2 [TIEGUSANIN A]	29.8 µM	> 6.7	> 200 µM
COc1c(O)cc2c(c1OC)-c1c(cc3c(c1OC)OCO3)C[C@@H](C)[C@@H](C)[C@H]2OC(=O)/C=C/c1ccccc1 [TIEGUSANIN L]	7.3 µM	10.2	74.1 µM
COc1cc2c(c(OC)c1OC)-c1c(cc3c(c1OC)OCO3)C(=O)[C@@H](C)[C@@H](C)C2	20.4 µM	> 9.8	> 200 µM
COc1cc(C[C@@H](C)[C@@H](C)Cc2ccc(OC)c(OC)c2)ccc1O	2.9 µM	5.8	17.2 µM
C/C=C(/C)C(=O)O[C@H]1c2cc(OC)c(OC)c(OC)c2-c2c(cc3c(c2OC)OCO3)[C@H](OC(C)=O)[C@H](C)[C@@H]1C [INTERIOTHERIN C]	9.9 µM	> 20.2	> 200 µM
